The values below come from the EternaBench riboswitch data.

In the data set the test system is MS2 coat protein. Put plainly: apparent Kd, MS2 coat protein; higher = weaker binding; RNA-MaP array; FMN 200 µM where present. A digest of the protocol:
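The apparent Kd comes from binding curves fitted cluster by cluster, filtered, and summarised as a median. Those curves followed SNAP-549-labelled MS2 coat protein from 0.7 or 1.5 nM, doubling to 3 µM, on Illumina sequencing-chip clusters where stalled E. coli RNA polymerase had transcribed the designs, without and then with constant ligand. The buffer was 100 mM Tris-HCl pH 7.5, 80 mM KCl, 4 mM MgCl2, BSA, DTT, yeast tRNA and Tween-20, and green signal was normalised to red-channel RNA signal and control-cluster median Fmax.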

Setting [1] is: designed as: OFF switch for flavin mononucleotide, no ligand.
The mark [2] stands for this setting: ligand present: flavin mononucleotide, designed as: OFF switch for flavin mononucleotide.
Where [3] appears, read: designed as: ON switch for flavin mononucleotide, no ligand.
[4] abbreviates: ligand present: flavin mononucleotide, designed as: ON switch for flavin mononucleotide.

A word on the apparent Kd: it is the concentration giving half-maximal binding under the conditions of the assay. As to “AGAAACUACGAGAAGGACAUGAGAACCUUCAUUUACAUGAGGAUCACCCAUGUAGGAUAUCGUAGUUUCAGGAUCGUGAGAUCA”, the “apparent Kd” value by setting is: under setting [1], 45.6 nM; under setting [2], 232 nM.

On to “AAGAAGGACGCAGGAUAUCCAGGACCUCCCGCAGGAGAAGGGCGAGACAUGAGGAUCACCCAGACAUGAGGAUCACCCAUGUAG”, for which the “apparent Kd” value is, setting by setting: under setting [1], 37.4 nM; under setting [2], 37.1 nM.

In the case of “GUAGCAUACCGAGGAUAUUCAACGACAAAGUCGACAUGAGGAUCACCCAUGUGGCGAAAGCCUUGGGAGAAGGCGGAAUGCUAC”, the “apparent Kd” value under setting [3] came out at 16.5 nM and the “apparent Kd” value under setting [4] was found to be 11.1 nM.

As to “AAAACACAUGAGGAUCACCCAUGUAUCUGGACCAUAGGAUAUCCGCGCCCACUAGGGUAUGGAGAAGGGUGAGCCC”, the “apparent Kd” value amounted to 161 nM under setting [3] and 122 nM under setting [4].

Turning to “GCGUAAGAACAGAAGGGUAGACAUGAGGAUCACCCAUGUAAACAUGGAUGCAGGAUAUGUUAUAAUUGAGAUUCAUAAAUUCGC”, the “apparent Kd” value runs as follows: under setting [3], 130 nM; under setting [4], 106 nM.

On to “UGACCACAUGAGGAUCACCCAUGUGAGGAUAUCAGAAUACGGCAUCGGGCCGUACUUUUGAGAAGGCACAUAAA”, for which the “apparent Kd” value was determined as 24.1 nM under setting [1] and 65.2 nM under setting [2].

Consider “CAGCUCUGAGGAUAUCCAUCCUCCUACAUGAGGAUCACCCAUGUUUCCCUCUGGGUUUUCGGAGAAGGCAGUUAUU”, for which the “apparent Kd” value was 238 nM under setting [1] and 459 nM under setting [2].

On to “UGAGCAAGAGGAUAUACAAGGCGUGCGUGAGCACGAGGUUUACAUGAGGAUCACCCAUGUAGAAGGCUUGUUCU”, for which the “apparent Kd” value turned out to be 16.3 nM under setting [1] and 34.4 nM under setting [2].

Take “ACAUGAGGAUCACCCAUGUAGAAUGAAGAAGGUAGAUACUUGAGACUCACCCAUGUACAUAGGACUAAGGAUAUUCUAAUAAUU”: the “apparent Kd” value runs as follows: under setting [3], 14.1 nM; under setting [4], 10.7 nM.

Consider “UUCCUCGUUGUGAGGAUAUCGUCCGUGUUUUGUUACGAGAAGGCACAUGAGGAUCACCCAUGUUACUUGAUGUU”, for which the “apparent Kd” value was determined as 18.7 nM under setting [1] and 110 nM under setting [2].

For the sequence “AAUUAUUGAUGAGGAUAUUGUGGUGAAACACGACAAGAAGGCAUUAUACACAUGAGGAUCACCCAUGUGAGCCUGAUGCAUAUA”, the “apparent Kd” value is 16.6 nM under setting [1] and 22.2 nM under setting [2].

On to “ACAAUAAAGGGUCUGGUUCCAUACAUGAGGAUCACCCAUGUCAAGGAUAUAACGGACGGGCGCCGUUAGAAGGUGACGACUGCG”, for which the “apparent Kd” value under setting [1] amounted to 132 nM and the “apparent Kd” value under setting [2] was 401 nM.

Regarding “GGGUCCGCUCGAGGAUAUAGCUGCAUGUAGUGUCCUGAGGCACAUGAGGAUCACCCAUGUGUAGGCUAGAAGGCGACGGACACU”, the “apparent Kd” value runs as follows: under setting [1], 50 nM; under setting [2], 114 nM.

Take “UGAGCCUCGUGAGGAUAUACAUGAGGAUCACCCAUGUAAUAAAGUGAGCGGAGGAAACUCCGAAUGUAGAAGGCACGAGGCUCA”: the “apparent Kd” value by setting is: under setting [1], 26 nM; under setting [2], 186 nM.

For the sequence “UGACGGAGCUGAGGAUAUAACAUGAGGAUCACCCAUGUAAGUCUCCAGGAAACUGGAGACAAUAGUUAGAAGGCAGCUCCGUCA”, the “apparent Kd” value by setting is: under setting [1], 14.6 nM; under setting [2], 19.4 nM.

In the case of “UGGCUACAUGAGGAUCACCCAUGUCAGGAUAUGCCGUUGGAUUGACUUCGUCGUUCGGGUAGAAGGGACUGCGU”, the “apparent Kd” value turned out to be 43.3 nM under setting [1] and 54.9 nM under setting [2].

Take “CGAUGUUAUGCAGGAUAUCUCUCUUGAAUGCGGAGAGAAGGGCAUAGGGAGACAUACGCCUUAUUACAUGAGGAUCACCCAUGU”: the “apparent Kd” value was 9.02 nM under setting [1] and 7.92 nM under setting [2].

Consider “GACAGCUCGUGAGGAUAUACAACACUGCUUCGGCAGUGUAUUAAGAUCACAUGAGGAUCACCCAUGUAGAAGGCACGAGCUGAU”, for which the “apparent Kd” value runs as follows: under setting [1], 13.5 nM; under setting [2], 319 nM.

As to “AGAUGACAAAGUCAUCUCUGGCAGACAUGAGGAUCACCCAUGUAGGAUAUACUACUCAAAGAGUAGUAGAAGGACAUGUGUCUU”, the “apparent Kd” value by setting is: under setting [1], 35.9 nM; under setting [2], 99.4 nM.

On to “CCCACGCAUGAGAAGGGACAGGCGUGCAAUUCGACAUGAGGAUCACCCAUGUCAGGAUAUCAGUUAAGGUGGGCAGAACCGAUG”, for which the “apparent Kd” value under setting [1] stood at 15.4 nM and the “apparent Kd” value under setting [2] is 57.3 nM.

On to “AUCGGCCCGUAGAAGGGUGACAUGAGGAUCACCCAUGUGCCGCGUGCAUUUAUGCCUCCGCGGCCACAGGAUAUACGGAGUUGA”, for which the “apparent Kd” value is, setting by setting: under setting [3], 61 nM; under setting [4], 50 nM.

For the sequence “UAGACCGAUGUUAGGAUAUCUGGUCGAGAAAGAAAAGAGAAGGAACAUGAGGAUCACCCAUGUACCCGGGUAAC”, the “apparent Kd” value is, setting by setting: under setting [1], 15 nM; under setting [2], 19.2 nM.

For “AACAUCCAAGCGCCCGGGUGGAGGAGAAGGCGGACAUGAGGAUCACCCAUGUGCAGCCACAAGUCCGAGGAUAUCCUUUGUGUU”, the “apparent Kd” value stood at 10.6 nM under setting [1] and 20.2 nM under setting [2].

With “UCCUGAUUGAGAGGUAGGAGUGGUAGAAGGCGACCGGUGCCAGAUGACAUGAGGAUCACCCAUGUCGAGGAUAUACCACAGAAU”, the “apparent Kd” value under setting [1] was found to be 6.96 nM and the “apparent Kd” value under setting [2] came to 13.1 nM.

For “GUAGCUACUUUUAUACAUGAGGAUCACCCAUGUUACUUGGGUAAGGAUAUUGAUGUUAUGAUUAUCAAGAAGGUACUAUGCUAC”, the “apparent Kd” value reads like this: under setting [3], 136 nM; under setting [4], 30 nM.

As for “AAGAAGUGAGGAUAUGCUGCUCGUCACUUGCGUGAUGAGUAGCAGAAGGCACAUGAGGAUCACCCAUGUGGAAA”, the “apparent Kd” value under setting [1] turned out to be 31.3 nM and the “apparent Kd” value under setting [2] was 43.1 nM.

Consider “CGUCGCUGUCGAGAGGAUAUGCGGUGAUGGACAUGAGGAUCACCCAUGUUAGCGAUAGUAUCACGGUAGAAGGCUCUUACGACUG”, for which the “apparent Kd” value is, setting by setting: under setting [3], 32.9 nM; under setting [4], 25.3 nM.

For “CUCGUGUGAGGAUAUUCGGGCGGGCUCGUUUGGGUUUGUUUGGAGAAGGUACAUGAGGAUCACCCAUGUGCUGG”, the “apparent Kd” value under setting [1] stood at 51 nM and the “apparent Kd” value under setting [2] was 175 nM.

In the case of “UGAUCGAGAGAUCUUAGAUUCUGGUAGGAUAUACAUUAUGUUAAAAUUACAUGAGGAUCACCCAUGUAGAAGGACUAGAGUCUA”, the “apparent Kd” value is, setting by setting: under setting [1], 6.13 nM; under setting [2], 9.12 nM.

As for “GUGAAGUGAGGAUAUACGAGAGAGGCUGAACCUGGAGAGAAGUAGAAGGCACAUGAGGAUCACCCAUGUUAGGA”, the “apparent Kd” value is 39.6 nM under setting [1] and 30.3 nM under setting [2].

Take “GAUCACUCUGUGAGGAUAUGAGGGCUCUUAGAGUAUCAGAAGGCACAUGAGGAUCACCCAUGUAUUCCGUUCUA”: the “apparent Kd” value reads like this: under setting [1], 42.5 nM; under setting [2], 259 nM.

For the sequence “AUGGAUAUCACAGGAUAUGCUAUGGAUACCAUAGCAGAAGGGUGAUCCAUCCUAUGGCUGCACAUGAGGAUCACCCAUGUGUCC”, the “apparent Kd” value is, setting by setting: under setting [3], 107 nM; under setting [4], 11.1 nM.

As to “UAGUUUUAGCGAGGAUAUCGUAUGUUUAAUUUUUUAUAUUGUUUACAUGAGGAUCACCCAUGUUACGAGAAGGCGCAUGGGAUU”, the “apparent Kd” value under setting [3] is 388 nM and the “apparent Kd” value under setting [4] was 100 nM.

For the sequence “CUCAUGUUAGGAUAUGCGCUCGACCUAGUGGUCGAGCUCUAGCAGAAGGAACAUGAGGAUCACCCAUGUUUGCA”, the “apparent Kd” value worked out at 63.3 nM under setting [1] and 19.6 nM under setting [2].

Consider “CUUGUACAUGAGGAUCACCCAUGUUAGGAUAUCUCGCCGUCGGCUUGCCGACGGUAUUAGAGAAGGGACUAGGG”, for which the “apparent Kd” value runs as follows: under setting [1], 35.4 nM; under setting [2], 39.5 nM.

“ACAUGGUAGUAGAAGGGUAUUACUUUAGAUACAACCAUUUGUUUAGUUUAUACAGGAUAUGCUUACAUGAGGAUCACCCAUGUU”: the “apparent Kd” value under setting [2] is 8.74 nM.

On to “UUACCUUAUGAGAAGGCGGUCAUGAAACAUGAUCGAGGAUAUCAUGUAAACAUGAGGAUCACCCAUGUAUGGGUAUUAUGGUAC”, for which the “apparent Kd” value under setting [3] amounted to 165 nM and the “apparent Kd” value under setting [4] is 31.8 nM.

As to “ACAUGAGGAUCACCCAUGUUCGUUGAAGAAGGUACGUAUGGCUGUGGCAGGAAUAUAGUUAUAUGUAAGGAUAUUCUCAUAAUU”, the “apparent Kd” value is, setting by setting: under setting [3], 13.1 nM; under setting [4], 7.11 nM.

For “GCUUGUGAAGGAUAUACUGGAGGCGUGCGAUAGAAGCACGCACAUGAGGAUCACCCAUGUAGAAGGUCAGGCGU”, the “apparent Kd” value under setting [1] was 36.9 nM and the “apparent Kd” value under setting [2] came out at 44.5 nM.

For the sequence “AAAUUAGGGAGAGGAUAUUGACAUGAGGAUCACCCAUGUAUUUGGGAGUGUUUACUGAAUUCUUACGAGAAGGCUUACGAAAUU”, the “apparent Kd” value was 320 nM under setting [1] and 255 nM under setting [2].

In the case of “GAUAGGACAGAGAAGGACGUAGCUAGAGAUACUAGCAUAAAGGUCCAAACAUGAGGAUCACCCAUGUAGGAUAUCUGUCCUAUC”, the “apparent Kd” value runs as follows: under setting [1], 6.47 nM; under setting [2], 6.92 nM.

For “AAUAAACUCACAGGAUAUAGCAGAGGUCGCGUGAACUUACAGACGACGAUGCUAGAAGGGUGACCACAUGAGGAUCACCCAUGU”, the “apparent Kd” value under setting [3] was 591 nM and the “apparent Kd” value under setting [4] came out at 151 nM.

“GCAGGAUAAGUCAGGAUAUACCUAUGGAUACAUAGGUAGAAGGGACAUGAGGAUCACCCAUGUGCCUCGCCUGC”: the “apparent Kd” value under setting [1] came to 14.5 nM and the “apparent Kd” value under setting [2] was found to be 37.4 nM.

Turning to “CUUUUGUGAGGAUAUUAGUAGUUAAUAAAUAAAAUUACUACUGAGAAGGCACAUGAGGAUCACCCAUGUUCCUC”, the “apparent Kd” value by setting is: under setting [1], 31.5 nM; under setting [2], 226 nM.

Regarding “ACUGGUCGAGGAUAUACAUUCGUGCUUCGGCACGUAAGAUCACAUGAGGAUCACCCAUGUAGAAGGCGACCAGU”, the “apparent Kd” value is, setting by setting: under setting [1], 104 nM; under setting [2], 732 nM.

Consider “AUCUUGUCAGGAUAUCGUACAAUAUGGAAAACAUAGAGGUACGAGAAGGGACAUGAGGAUCACCCAUGUAAAAC”, for which the “apparent Kd” value by setting is: under setting [1], 40.2 nM; under setting [2], 84.5 nM.

For “UGCCCAAAUGGGCCGUGGCAGCGUGAGGAUAUGGGUUGGAUACAUGAGGAUCACCCAUGUUCCUCCUAGAAGGCACUUGUAACC”, the “apparent Kd” value runs as follows: under setting [3], 183 nM; under setting [4], 41.5 nM.

Take “UCCUACAUCGGAGGAUAUCAUGUGUAAACAUGAGGAUCACCCAUGUCGUACGAGAGUACGGAGAUUGAGAAGGCCGAUGUAGGU”: the “apparent Kd” value by setting is: under setting [3], 96 nM; under setting [4], 17.2 nM.
